# From PubChem BioAssay
# STAT3 blocker: IL-6 driven STAT3 reporter inhibitors, primary screen, U3A cells, luciferase, luminescence, MLSCN library. inhibition, % at 5.5 µM. IL-6 STAT3-luciferase reporter; host cell line lacks STAT1. hit rate 0.89% among 190,000;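 active = inhibition above the mean inhibition across all screened compounds plus 3 SD, cut at about 44% in these data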
# APP 5'UTR act: activators of APP 5'UTR luciferase reporter, primary screen, SH-SY5Y cells. SH-SY5Y APP 5'UTR luciferase reporter, luminescence; zero percent = DMSO vehicle wells. activation, % at 2 µM. hit rate 1% among 190,000. AID 1276, 2008;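 active = activation above a set limit, based on mean plus 3 SD of controls, cut at about 140% in these data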
# STAT1 blocker: STAT1 signaling inhibitors, primary screen, cell-based, HTS, luciferase reporter. AID 920, 2007. inhibition, % at 5.5 µM. NIH 3T3 STAT1-luciferase reporter, IFN-gamma, luminescence. hit rate 0.35% among 200,000;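 active = inhibition above a set limit, the mean inhibition across all tested compounds plus 3 SD, cut at about 34% in these data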
# NF-kB neuron act: activators of NF-kB expression in neurons, primary screen, cell-based, HTS. human neuronal cells, NF-kB reporter expression; hits give high values. fold change at 12.5 µM. hit rate 1.6% among 190,000; in the data active = fold change above about 3.3
# STAT3 act-1: IL-6 driven STAT3 reporter potentiators, primary screen, U3A cells, luciferase, luminescence, MLSCN library | hit rate 0.91% among 190,000 | activation (% of control), % at 5.6 µM | IL-6 STAT3-luciferase reporter; 100% = signal with IL-6 EC80 alone;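 active = activation above the screen-wide mean of compound activation plus 3 SD, cut at about 130% in these data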
#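 Assay system – human STAT1-deficient U3A cells with stable STAT3-luciferase reporter · Also added – IL-6 (33 ng/mL) · Schedule – compound 1 h, then IL-6 6 h at 37 °C · Technique – reporter luminescence signal · Evaluation – % activation versus median of IL-6-stimulated wells · Benchmarks – IL-6-only wells as 100% reference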
# STAT1 act-1: STAT1 signaling activators, primary screen, cell-based, HTS, luciferase reporter; NIH 3T3 STAT1-luciferase reporter, IFN-gamma, luminescence; 100% = IFN-gamma alone, no compound; hit rate 2.6% among 200,000; activation (% of control), % at 5.5 µM;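 active = activation above the screen-wide mean activation plus 3 SD, cut at about 130% in these data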
# STAT3 act-2: STAT3 reporter potentiators, retest of hits, confirmation, U3A cells, luciferase, luminescence | shares compounds with STAT3 act-1 | IL-6 potentiation; U3A cells lack STAT1; 100 means same as IL-6 alone | potentiation (% of control), % at 5.7 µM | hit rate 64% among 1,200 | AID 1267, 2008;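 active = percent activation of the STAT3 luciferase reporter above a set limit taken from the earlier primary screen, cut at about 130% in these data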
# NFkB act 2: NF-kB reporter activators in human cells, counter-screen for STAT3 activator project | hit rate 11% among 1,200 | activation (% of control), % at 5.7 µM | shares compounds with STAT3 act-1 | NF-kappaB reporter activation; in the data active = activation above about 120%;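 also: reporter induced by TNF-alpha stimulation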
# STAT1 act-2: STAT1 reporter activators, IFN-gamma induced, counter-screen for STAT3 activator project, cell-based, NIH 3T3, luciferase luminescence. shares compounds with STAT3 act-1. NIH 3T3 STAT1-luciferase reporter. activation (% of control), % at 5.7 µM. hit rate 13% among 1,200;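 active = activation above the solvent-only control well mean plus 3 SD, set per screening run, cut at about 120% in these data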
# A number is an active result; 0 = inactive; - = no result shown. The list is not random: actives were taken first. Their share in the collection is about 4.9%.
SMILES,STAT3 blocker,APP 5'UTR act,STAT1 blocker,NF-kB neuron act,STAT3 act-1,STAT1 act-1,STAT3 act-2,NFkB act 2,STAT1 act-2
CC(=O)Nc1nc2cc3c(cc2s1)OCO3,0,0,0,0,0,0,-,-,-
CC(=O)c1ccc(C(=O)N2CCCC(CCC(=O)N(C)CCc3ccccn3)C2)s1 (centres undefined),0,0,0,0,0,0,-,-,-
Cc1ccc(C2=Nc3ccccc3NC(C)(c3ccc(C)o3)C2)o1 (centres undefined),0,0,0,0,138.0,0,0,0,0
Cc1c(/C=C/C(=O)c2cccs2)cnn1C,0,0,0,0,0,0,-,-,-
CCOC(=O)c1sc(Nc2nc3c(F)cccc3s2)cc1C,0,0,0,0,145,0,150,134,0
COC(C#CCCN(C)C)(c1ccccc1)c1ccccc1,0,0,0,0,0,0,-,-,-
O=C(Nc1ccccc1)C(c1ccccc1)C1CCCC1 (centres undefined),0,0,0,0,0,0,-,-,-
C[n+]1c2n(c3ccccc31)N=C(c1ccccc1)CS2,0,0,0,0,140,0,149,0,0
CN1C(=O)c2ccccc2C(C(=O)NCCCN2CCCC2=O)C1c1c[nH]c2ccccc12 (centres undefined),0,0,0,0,152,0,136,0,0
O=C(O)c1c(-n2cccc2)sc2c1CCCC2,0,0,0,0,0,0,-,-,-
COc1ccc(CNC(=O)N2CCN(c3ccc(F)cc3)CC2)cc1Cl,0,0,0,0,0,0,-,-,-
COc1ccc(C2=NN(S(C)(=O)=O)C(c3cccs3)C2)cc1OC (centres undefined),0,0,0,0,0,0,-,-,-
Cc1ccc(-n2[nH]c(C)c(C=Nc3cc(C)ccn3)c2=O)cc1,0,0,0,0,138.2,0,0,0,0
COc1ccc(COc2cc(-c3cccc(OC)c3)nc3ccc(NC(=O)c4ccc(N(C)C)cc4)cc23)cc1,0,0,0,0,136.2,0,0,0,0
Cc1[nH]n(-c2ccccc2)c(=O)c1N=Nc1ccccc1,0,0,0,4,148,0,176,130,174
CCC1(C)Cc2sc3c(=O)[nH]c(=S)[nH]c3c2CO1 (centres undefined),0,0,0,0,0,0,-,-,-
Cc1cccc(C2c3[nH]c4ccccc4c3CCN2C(=O)c2cn(C)c3ccccc3c2=O)n1 (centres undefined),0,0,0,0,136.2,0,0,0,0
COc1ccc2[nH]c(=O)c3c(c2c1)OC(C)(C)C=C3,0,0,0,0,137,0,0,0,0
CCN1CCCC1CNC(=O)c1cc2c(-c3cccc(OC)c3)nn(C)c2s1 (centres undefined),0,0,0,0,0,0,-,-,-
O=C(/C(=C(\[O-])c1ccccc1)[n+]1ccc2ccccc2c1)c1ccc(Cl)cc1,0,0,0,0,151.7,0,155.8,0,0
O=C(c1ccco1)N1CCn2cccc2C1c1ccccc1 (centres undefined),0,0,0,0,0,0,-,-,-
COc1ccc(CC(=O)NC(C)c2nnc(SCC(=O)Nc3cc(C)ccc3OC)n2C)cc1 (centres undefined),0,0,0,0,0,0,-,-,-
Cn1nc(-c2ccccc2)c2nc3ccccc3nc21,0,0,0,0,150,0,140,0,0
O=C(NCc1ccc2c(c1)OCO2)c1n[nH]c(=O)c2ccccc12,0,0,0,0,0,0,-,-,-
NC(=O)C1CCN(C(=O)c2ccc(Oc3ccccc3)cc2)CC1,0,0,0,0,0,0,-,-,-
